Molecules are shown by their SMILES. Changes are numbered by the printed parent chain.

Experiment [1] addresses T1, WT hTMPK (Homo sapiens, UniProt P23919).
T1 sequence (P23919 1-212): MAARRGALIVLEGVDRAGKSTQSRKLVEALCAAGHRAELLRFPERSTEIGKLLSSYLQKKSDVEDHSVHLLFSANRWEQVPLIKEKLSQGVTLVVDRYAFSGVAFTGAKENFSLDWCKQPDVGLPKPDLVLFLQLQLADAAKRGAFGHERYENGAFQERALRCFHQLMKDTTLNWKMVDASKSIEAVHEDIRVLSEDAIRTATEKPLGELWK
Put plainly: ADP binding constants by two-dimensional NMR lineshape fitting of ADP titration. The following applies: for Kd / koff: 34 °C, pH 6.9. In outline:
(§1)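 ILV methyl-labelled (13CH3/13CHD2) His-tagged hTMPK was expressed in E. coli and purified by cobalt affinity and cation exchange. Samples were in D2O with 20 mM MES, 150 mM NaCl, 10 mM MgCl2, 1 mM DTT, pH 6.9, plus 2 mM TMP or AZTMP. Protein was WT 0.8 mM and F105Y 0.4 mM. ADP was titrated at 0–2.4 ligand:protein across a 1H–13C HMQC series at 34 °C. KD and koff came from 2D lineshape fitting of five shifting methyl peaks (2-state model) with bootstrap errors.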

In experiment [2] the target is T2, F105Y hTMPK (Homo sapiens, UniProt P23919, F105Y).
T2 sequence (P23919 1-212 F105Y): T1 sequence (P23919 1-212) with F105Y
The experiment is described as above. The following applies: for Kd / koff: 34 °C, pH 6.9. The essentials:
as §1

Experiment [3] addresses T1, WT hTMPK. The format is binding. The following applies: WT–AZTMP, 2 mM ADP, Ile184δ1 CPMG RD. In outline: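 Ile184δ1 CHD2 methyl 1H CPMG dispersion was run at 34 °C on a WT–AZTMP sample with 2 mM ADP, in pH 6.9 MES/MgCl2 D2O buffer. Trelax was 40 ms with ncyc 1–78. pa and kex were fitted by grid search to the full exchange equation, and koff was derived from them. Errors are ±2 standard error from 100 bootstrap resampled datasets.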

The target in experiment [4] is T1, WT hTMPK. The following applies: cited from earlier work.
The target of experiment [5] is T2, F105Y hTMPK. The following applies: cited from earlier work.
A further experiment concerns TMPK from yeast (ScTMPK). The following applies: cited from earlier work.

Consider `Nc1ncnc2c1ncn2[C@@H]1O[C@H](COP(=O)(O)OP(=O)(O)O)[C@@H](O)[C@H]1O` [ADP], for which the Kd came out at 15 ± 1 µM at WT hTMPK [1] (ADP binding to WT hTMPK with 2 mM AZTMP bound), 15 ± 2.1 µM at WT hTMPK [1] (ADP binding to WT hTMPK with 2 mM TMP bound), 4.4 ± 1.7 µM on F105Y hTMPK [2] (ADP binding to F105Y hTMPK with 2 mM AZTMP bound) and 4.2 ± 1.3 µM on F105Y hTMPK [2] (ADP binding to F105Y hTMPK with 2 mM TMP bound). Further, the koff on WT hTMPK [1] (ADP off-rate from WT hTMPK with 2 mM AZTMP bound) came out at 24 ± 0.8 s^–1; on WT hTMPK [1] (ADP off-rate from WT hTMPK with 2 mM TMP bound), 12 ± 0.7 s^–1; on F105Y hTMPK [2] (ADP off-rate from F105Y hTMPK with 2 mM AZTMP bound), 0.20 ± 0.9 s^–1; at F105Y hTMPK [2] (ADP off-rate from F105Y hTMPK with 2 mM TMP bound) it was 2.7 ± 0.8 s^–1. Also, the “faster ADP off-rate (koff) with AZTMP bound than with TMP bound” value on WT hTMPK [1] (WT hTMPK) was determined as 2 fold. Moreover, the “reduced ADP off-rate (koff) with AZTMP bound relative to TMP bound” value on F105Y hTMPK [2] (F105Y hTMPK) came out at 15 fold. The “koff estimated from kex and pa” value on WT hTMPK [3] is reported as 31 ± 5.1 s^–1.
For the compound `Cc1cn([C@H]2C[C@H](O)[C@@H](COP(=O)(O)O)O2)c(=O)[nH]c1=O` [TMP, thymidine monophosphate], the Km on WT hTMPK [4] was 6.3 µM; at F105Y hTMPK [5] (F105Y hTMPK), 4.2 µM. Also, the kCAT on WT hTMPK [4] (substrate phosphorylation) is given as 0.73 s^–1; at F105Y hTMPK [5] (F105Y hTMPK, substrate phosphorylation), 0.17 s^–1; with TMPK from yeast (ScTMPK), 35 s^–1. Also, at F105Y hTMPK [5] (F105Y vs WT hTMPK), the “reduction of activity toward TMP by Phe105Tyr mutation” value is given as 4 fold.

The Kd is the equilibrium constant for the complex coming apart. Read a high Kd as lower affinity. For orientation: Km means the concentration of substrate that gives half-maximal velocity.

The values are drawn from publication PMC7017412 (ACS Omega, 2020).
